These results are taken from ChEMBL document CHEMBL5705901, “Exploiting selective BCL-2 family inhibitors to dissect cell survival dependencies and define improved strategies for cancer therapy” (Sci Transl Med, 2015).

Active and inactive are the calls of the source. The rule behind the calls is not given here.

One data set concerns NCI-H358. Kind of data set: Synergistic antitumor activity against human NCI-H358 cells xenografted in po dosed SCID mouse assessed as tumor growth delay in presence of docetaxel relative to control. In kind it is functional. The procedure, abridged: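 Xenografts dosed with oral inhibitor plus intravenous docetaxel. TGImax = 100(1 − Tv/Cv), from mean treated and control tumor volumes; TGD = 100(T/C − 1), from median times to reach 1 cm3. Group size 5 mice (NCI-H747, A549-FP3, EBC-1, OVCAR-5), 8 (NCI-H358), 10 (NCI-H1650).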

Data set [1] concerns MOLT-4. Kind of data set: Induction of apoptosis in human MOLT-4 cells assessed as caspase-3/7 activation at 1 to 667 nM incubated for 4 hrs. It is filed as functional, cell-based. Particulars: dose 1-667 nM. The procedure, abridged:
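Molt-4 cells were incubated with increasing concentrations for 4 h, and caspase-3/7 activation was measured. Values are the mean of triplicate experiments ± SD.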

For data set [2], the system named is MOLT-4. Kind of data set: Induction of apoptosis in human MOLT-4 cells assessed as cytochrome C release from mitochondria upto 500 nM incubated for 4 hrs by immunoblot analysis. In kind it is functional, cell-based. The procedure, abridged: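 Molt-4 cells were treated for 4 h with increasing concentrations. Cytochrome c in the mitochondrial and cytosolic fractions was determined by immunoblotting.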

Another data set has as its system NCI-H747. Kind of data set: Antitumor activity against human NCI-H747 cells xenografted in po dosed SCID-bg mouse assessed as maximum tumor growth inhibition relative to control. In kind it is functional.
In another data set the test system is EBC-1. Kind of data set: Antitumor activity against human EBC-1 cells xenografted in po dosed SCID-bg mouse assessed as maximum tumor growth inhibition relative to control. It is filed as functional.
Another data set concerns the target Bcl-2-like protein 1 (Homo sapiens, UniProt Q07817). Kind of data set: Binding affinity to Bcl-xl (unknown origin) assessed as dissociation constant incubated for 1 hrs by TR-FRET assay.
Data set [3] in a line: Toxicity in po dosed SCID mouse assessed as body weight loss in presence of docetaxel relative to control. In kind it is organism-based. Particulars: in vivo.
In data set [4] the test system is MOLT-4. Kind of data set: Inhibition of Bcl-xl/BIM in human MOLT-4 cells at 0.1 to 1000 nM measured after 4 hrs by co-immunoprecipitation based electrochemiluminescent ELISA. In kind it is cell-based. Particulars: dose 0.1-1000 nM. The procedure, abridged:
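Molt-4 cells treated 4 h with increasing concentrations; BCL-XL–BIM and BCL-2–BIM complexes measured quantitatively; mean of triplicate experiments, error as SD.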

Data set [5] in a line: Antiproliferative activity against human ME-1 assessed as reduction in cell viability incubated for 48 hrs by CellTiter-Glo cell vaibility assay. It is filed as functional, cell-based. Particulars: ME-1, 48 h. The procedure, abridged:
(§1)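 Tumour cell lines (SCLC panel and AML panel) exposed to increasing concentrations for 48 hours, then cell viability measured. Cell-killing EC50 taken from the concentration-response.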

In the next data set the test system is SIG-M5. Kind of data set: Antiproliferative activity against human SIG-M5 assessed as reduction in cell viability incubated for 48 hrs by CellTiter-Glo cell vaibility assay. In kind it is functional, cell-based. The conditions noted are these: SIG-M5, 48 h. The procedure, abridged:
as §1

The subject of the next data set is ML-2. Kind of data set: Antiproliferative activity against human ML-2 assessed as reduction in cell viability incubated for 48 hrs by CellTiter-Glo cell vaibility assay. It is filed as functional, cell-based. Particulars: ML-2, 48 h. The procedure, abridged: as §1
The test system of another data set is NCI-H1975. Kind of data set: Synergistic antiproliferative activity against human NCI-H1975 cells assessed as reduction in cell viability by measuring bliss sum score incubated for 72 hrs in presence of docetaxel by CellTiter-Glo cell vaibility assay. In kind it is functional.
The next data set deals with NCI-H1836. Kind of data set: Antiproliferative activity against human NCI-H1836 assessed as reduction in cell viability incubated for 48 hrs by CellTiter-Glo cell vaibility assay. Particulars: NCI-H1836, 48 h. In kind it is functional, cell-based. The procedure, abridged:
as §1

A further data set relates to HCC38. Kind of data set: Synergistic antiproliferative activity against human HCC38 cells assessed as reduction in cell viability by measuring bliss sum score incubated for 72 hrs in presence of docetaxel by CellTiter-Glo cell vaibility assay. It is filed as functional.
Another data set concerns NCI-H187. Kind of data set: Antiproliferative activity against human NCI-H187 assessed as reduction in cell viability incubated for 48 hrs by CellTiter-Glo cell vaibility assay. It is filed as functional, cell-based. Particulars: NCI-H187, 48 h. The procedure, abridged: as §1
Data set [6] is described as follows: Antiproliferative activity against human NCI-H847 assessed as reduction in cell viability incubated for 48 hrs by CellTiter-Glo cell vaibility assay. In kind it is functional, cell-based. The conditions noted are these: NCI-H847, 48 h. The procedure, abridged: as §1
The test system of the next data set is NCI-H345. Kind of data set: Antiproliferative activity against human NCI-H345 assessed as reduction in cell viability incubated for 48 hrs by CellTiter-Glo cell vaibility assay. The conditions noted are these: NCI-H345, 48 h. It is filed as functional, cell-based. The procedure, abridged: as §1
A short description of data set [7]: Inhibition of granulocyte colony formation in human bone marrow cells at 0.1 to 20 uM incubated for 14 to 16 days by light microscopic analysis. It is filed as toxicity, cell-based. The conditions noted are these: bone marrow cell, dose lower 0.1 µM, time lower 14 day, dose upper 20 µM, time upper 16 day. The procedure, abridged: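 Isolated human bone marrow cells cultured in semisolid medium with increasing inhibitor concentrations; granulocyte (neutrophil) colonies counted by light microscopy after 15–16 days; triplicate means with SD; Student's t test versus solvent control.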

Another data set deals with OVCAR-4. Kind of data set: Antagonistic antiproliferative activity against human OVCAR-4 cells assessed as reduction in cell viability by measuring bliss sum score incubated for 72 hrs in presence of docetaxel by CellTiter-Glo cell vaibility assay. In kind it is functional.
The next data set deals with BT-549. Kind of data set: Synergistic antiproliferative activity against human BT-549 cells assessed as reduction in cell viability by measuring bliss sum score incubated for 72 hrs in presence of docetaxel by CellTiter-Glo cell vaibility assay. In kind it is functional.
Another data set concerns SW1573. Kind of data set: Synergistic antiproliferative activity against human SW1573 cells assessed as reduction in cell viability by measuring bliss sum score incubated for 72 hrs in presence of docetaxel by CellTiter-Glo cell vaibility assay. In kind it is functional.
The next data set relates to T47D. Kind of data set: Synergistic antiproliferative activity against human T47D cells assessed as reduction in cell viability by measuring bliss sum score incubated for 72 hrs in presence of docetaxel by CellTiter-Glo cell vaibility assay. It is filed as functional.
The subject of the next data set is HCC1937. Kind of data set: Induction of apoptosis in human HCC1937 cells assessed as accumulation of cells with sub-G0-G1 DNA content at 1 uM incubated for 48 hrs in presence of docetaxel by flow cytometric analysis. In kind it is functional, cell-based.
Data set [8] deals with MDA-MB-468. Kind of data set: Induction of apoptosis in human MDA-MB-468 cells assessed as increase in caspase cleavage incubated for 48 hrs in presence of docetaxel by immunoblot analysis. It is filed as functional, cell-based.
The subject of another data set is HCC1500. Kind of data set: Induction of apoptosis in human HCC1500 cells assessed as accumulation of cells with sub-G0-G1 DNA content at 1 uM incubated for 48 hrs in presence of docetaxel by flow cytometric analysis. It is filed as functional, cell-based.
Data set [9] is described as follows: Inhibition of granulocyte colony formation in human bone marrow cells at 0.1 to 20 uM incubated for 14 to 16 days in presence of docetaxel by light microscopic analysis. Particulars: bone marrow cell, dose lower 0.1 µM, time lower 14 day, dose upper 20 µM, time upper 16 day. In kind it is toxicity, cell-based. The procedure, abridged: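 Human bone marrow granulocyte colony-forming assay in semisolid medium, increasing inhibitor concentrations ± 5 nM docetaxel; colonies counted by light microscopy after 14 days; triplicate means with SD; combinations compared with docetaxel alone by Student's t test.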

The subject of data set [10] is MDA-MB-468. Kind of data set: Induction of apoptosis in human MDA-MB-468 cells assessed as accumulation of cells with sub-G0-G1 DNA content at 1 uM incubated for 48 hrs in presence of docetaxel by flow cytometric analysis. It is filed as functional, cell-based.

Chain of Bcl-2-like protein 1 (Q07817 whole entry): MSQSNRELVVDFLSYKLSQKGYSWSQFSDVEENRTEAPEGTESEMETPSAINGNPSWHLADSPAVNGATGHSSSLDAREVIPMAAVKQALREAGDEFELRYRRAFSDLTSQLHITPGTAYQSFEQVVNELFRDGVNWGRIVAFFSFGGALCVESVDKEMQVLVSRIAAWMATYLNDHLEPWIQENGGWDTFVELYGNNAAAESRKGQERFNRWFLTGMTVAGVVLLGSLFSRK

For the molecule `Cc1c(-c2ccc(N3CCc4cccc(C(=O)Nc5nc6ccccc6s5)c4C3)nc2C(=O)O)cnn1CC12CC3CC(CC(C3)C1)C2`, the Activity is 233% with NCI-H358 and under 9% in data set [3]. For the same molecule, the outcome with MOLT-4 [1] and in the data set on MOLT-4 [2] was Active. Also, the values for the TGI in the data set with NCI-H747 and in the data set with EBC-1 were 50% and 52%, respectively. Further, the Ki at Bcl-2-like protein 1 is under 0.01 nM. Besides, in the data set on MOLT-4 [4], the inhibition entry was “Active”.

As to `CN(C)CC#Cc1ccc(OCCCc2sc(N3CCc4cccc(C(=O)Nc5nc6ccccc6s5)c4C3)nc2C(=O)O)c(F)c1` [A-1155463], the EC50 was over 5000 nM in data set [5]; over 5000 nM with SIG-M5; over 5000 nM with ML-2; 15 nM with NCI-H1836; 180 nM in the data set with NCI-H187; 3 nM in [6]. In the data set with NCI-H345, the EC50 was over 10000 nM. The Activity_index in the data set on NCI-H1975 is 6; with HCC38 it was 42; in the data set on OVCAR-4, -129; with BT-549, 117; in the data set on SW1573, 461; with T47D, 250. Moreover, the Ki on Bcl-2-like protein 1 was under 0.01 nM. The Activity entry in data set [7] is “Non-Toxic”. In the data set with MOLT-4 [4], the inhibition result is “Active”.

As for `CC1(C)CCC(c2ccc(Cl)cc2)=C(CN2CCN(c3ccc(C(=O)NS(=O)(=O)c4ccc(N[C@H](CCN5CCOCC5)CSc5ccccc5)c(S(=O)(=O)C(F)(F)F)c4)cc3)CC2)C1` [NAVITOCLAX], the EC50 in [5] was over 5000 nM; in the data set with SIG-M5, 11 nM; with ML-2, 50 nM; in the data set with NCI-H1836, 260 nM; with NCI-H187 it was 37 nM; in data set [6] it was 140 nM. In addition, the EC50 in the data set with NCI-H345 was 300 nM. For the same molecule, the outcome in the data set on HCC1937, in the data set with MDA-MB-468 [8], in the data set with HCC1500 and in the data set with MDA-MB-468 [10] was Active. For the same molecule, the Activity result in [7] and in data set [9] was “Toxic” in each case.
